Measurements published in ChEMBL document CHEMBL4334478, “Isolation, Structural Elucidation, Optical Resolution, and Antineuroinflammatory Activity of Phenanthrene and 9,10-Dihydrophenanthrene Derivatives from Bletilla striata” (J Nat Prod, 2019).

test system: BV-2; experiment: Antineuroinflammatory activity against mouse BV2 cells assessed as inhibition of LPS-induced NO production incubated for 24 hrs by Griess assay; type: functional, cell-based; details: Mus musculus, BV-2, 24 h; read-out: IC50; call rule not given here
Summary of the method: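 Griess read-out of nitrite in LPS-stimulated BV-2 microglia, with cell viability checked in parallel by MTT. Minocycline served as positive control. IC50 values are reported as mean ± SEM.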

Structure (SMILES) | IC50 [µM]
COc1cc([C@@H]2Oc3cc(OC)c4c(c3[C@H]2CO)CCc2cc(O)ccc2-4)cc(OC)c1O | 18.5
COc1cc2c(ccc3c(-c4c(O)cc(OC)c5c4ccc4cc(O)ccc45)c(O)cc(OC)c32)cc1O | 5
COc1cc(O)c(Cc2ccc(O)cc2)c2ccc3cc(O)ccc3c12 | 30.2
COc1cc(O)cc2c1-c1ccc(O)cc1CC2 | 15.2
COc1cc(O)c2c(c1-c1c(OC)cc(O)c3c1CCc1cc(O)ccc1-3)CCc1cc(O)ccc1-2 | 39.4
COc1cc(O)c(-c2c(O)cc(OC)c3c2ccc2cc(O)ccc23)c2c1-c1ccc(O)cc1CC2 [CIRRHOPETALANTHRIN] | 46.8
COc1c(Cc2ccc(O)cc2)c(O)cc2c1-c1ccc(O)cc1CC2 | 34.6
COc1cc(O)c2c(c1Cc1ccc(O)cc1)CCc1cc(O)ccc1-2 | 12 to 30
COc1c(O)c(O)cc2ccc3cc(O)ccc3c12 | 30
COc1c(O)ccc2c1ccc1c(-c3c(O)cc(OC)c4c3ccc3c(OC)c(O)ccc34)c(O)cc(OC)c12 | 1
COc1cc(CCc2cccc(O)c2)c(-c2c(O)cc(O)c3c2CCc2cc(O)ccc2-3)c(OC)c1 | 60.7
CN(C)c1ccc(O)c2c1C[C@H]1C[C@H]3[C@H](N(C)C)C(O)=C(C(N)=O)C(=O)[C@@]3(O)C(O)=C1C2=O [MINOCYCLINE] | 27.2 to 35.7
COc1cc(O)cc(CCc2cccc(O)c2)c1-c1c(OC)cc(O)c2c1CCc1cc(O)ccc1-2 | 1.9

More lines, now with the values ahead:

IC50 [µM] | Structure (SMILES)
49 | COc1ccc2c(c1O)CCc1c(Cc3ccc(O)cc3)c(O)cc(OC)c1-2
22.1 | COc1cc(O)cc2c1-c1cc(-c3c(O)cc(OC)c4c3ccc3cc(O)ccc34)c(O)cc1CC2
82 | COc1ccc2c(ccc3c(Cc4ccc(O)cc4)c(O)cc(OC)c32)c1
12 | COc1cc(O)cc2c1-c1cc(-c3c(O)cc(OC)c4c3CCc3cc(O)ccc3-4)c(O)cc1CC2
24.8 | COc1cc([C@H]2Oc3cc4c(cc3[C@@H]2COC(C)=O)-c2c(cc(O)cc2OC)CC4)ccc1O
17.9 | OC[C@H]1O[C@@H](Oc2ccc(Cc3c(O)ccc4c3CCc3cc(O)ccc3-4)cc2)[C@H](O)[C@@H](O)[C@@H]1O
93.5 | COc1c(O)cc2c(c1OC)-c1ccc(O)cc1CC2 [ERIANTHRIDIN]

same assay, conditions: bv-2

IC50 | Structure (SMILES)
Not Active | COc1cc(O)c2c(ccc3cc(O)ccc32)c1-c1c(OC)cc(O)c2c1ccc1cc(O)ccc12
